Reference: ChEMBL document CHEMBL1142963, “Novel sigma receptor ligands: synthesis and biological profile” (J Med Chem, 2007)
The source made the active and inactive calls. No cut-off for these calls is given here.

Tests used:
Rattus norvegicus [1] = species on record: Rattus norvegicus; test: Increase in TG-2 expression in albino Wistar rat primary 14 DIV astroglial cell at 25 uM after 24 hrs by CLSM analysis; format: functional
Summary of the method: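 Astrocytes at 14 DIV were treated with 25 µM for 24 h and fixed in 4% paraformaldehyde for 20 min. They were blocked with 1% normal serum for 1 h, then incubated overnight with anti-TG-2 monoclonal (1:500), followed by FITC and TRITC anti-IgG (1:64, 2 h each). Confocal imaging at fixed settings measured cytosolic and nuclear fluorescence intensity versus control after nonspecific subtraction.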

D(1A) dopamine receptor = D(1A) dopamine receptor (Rattus norvegicus, UniProt P18901); test: Displacement of [3H]SCH-23390 from rat striatum dopamine D1 receptor
D(1A) dopamine receptor, sequence (P18901 whole entry): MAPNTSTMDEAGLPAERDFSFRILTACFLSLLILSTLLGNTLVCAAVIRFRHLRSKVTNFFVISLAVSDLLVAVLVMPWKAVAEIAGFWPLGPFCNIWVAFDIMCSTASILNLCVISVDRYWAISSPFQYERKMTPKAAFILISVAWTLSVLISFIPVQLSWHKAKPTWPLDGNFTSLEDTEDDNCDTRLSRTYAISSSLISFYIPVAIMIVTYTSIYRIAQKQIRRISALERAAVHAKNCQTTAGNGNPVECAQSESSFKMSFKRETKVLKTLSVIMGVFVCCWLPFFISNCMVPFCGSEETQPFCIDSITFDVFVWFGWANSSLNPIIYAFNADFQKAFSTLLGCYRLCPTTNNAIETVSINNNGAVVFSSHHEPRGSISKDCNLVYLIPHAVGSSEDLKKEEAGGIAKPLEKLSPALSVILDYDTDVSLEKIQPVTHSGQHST
Summary of the method: (§1)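 Rat brain tissue by target: striatum for D1, D2 and DAT; olfactory tubercle for D3; cortex for muscarinic, 5-HT3, 5-HT2A, α1, α2, H1, NMDA and SERT; guinea pig cortex for 5-HT4. Inhibitors at seven to nine concentrations. After incubation, samples were filtered on glass fibre filters, washed three times with ice-cold buffer and counted by liquid scintillation. Ki values were derived by curve fitting.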

[2] = target: Sigma non-opioid intracellular receptor 1 (Cavia porcellus, UniProt Q60492); test: Displacement of [3H](+)-pentazocine from guinea pig brain sigma 1 receptor
Sigma non-opioid intracellular receptor 1, sequence (Q60492 whole entry): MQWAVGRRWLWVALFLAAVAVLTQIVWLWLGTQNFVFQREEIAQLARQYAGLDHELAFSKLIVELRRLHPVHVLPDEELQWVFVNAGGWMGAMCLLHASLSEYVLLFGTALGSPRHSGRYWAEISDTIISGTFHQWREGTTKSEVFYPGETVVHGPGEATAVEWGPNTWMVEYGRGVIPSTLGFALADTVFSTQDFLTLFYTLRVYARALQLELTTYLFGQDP

[3] = Displacement of [3H]DTG rom guinea pig brain sigma 2 receptor; design: species or system Cavia porcellus
Rattus norvegicus [4] = species on record: Rattus norvegicus; test: Increase of caspase 3 cleavage in albino Wistar rat primary astroglial cells at 25 uM after 24 hrs relative to control; format: functional
Summary of the method: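 Primary astrocytes from 1–2-day-old Wistar rat brains were grown 14 DIV, then exposed to ligand 25 µM for 24 h. Cells were lysed and sonicated, and 30 µg protein was run on 10% SDS-PAGE. Mean ± SD of four experiments; t test.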

[5] = target: Sodium-dependent dopamine transporter (Rattus norvegicus, UniProt P23977); test: Displacement of [3H]WIN-35428 from rat striatum DAT; summary of the method: as §1
Sodium-dependent dopamine transporter, sequence (P23977 whole entry): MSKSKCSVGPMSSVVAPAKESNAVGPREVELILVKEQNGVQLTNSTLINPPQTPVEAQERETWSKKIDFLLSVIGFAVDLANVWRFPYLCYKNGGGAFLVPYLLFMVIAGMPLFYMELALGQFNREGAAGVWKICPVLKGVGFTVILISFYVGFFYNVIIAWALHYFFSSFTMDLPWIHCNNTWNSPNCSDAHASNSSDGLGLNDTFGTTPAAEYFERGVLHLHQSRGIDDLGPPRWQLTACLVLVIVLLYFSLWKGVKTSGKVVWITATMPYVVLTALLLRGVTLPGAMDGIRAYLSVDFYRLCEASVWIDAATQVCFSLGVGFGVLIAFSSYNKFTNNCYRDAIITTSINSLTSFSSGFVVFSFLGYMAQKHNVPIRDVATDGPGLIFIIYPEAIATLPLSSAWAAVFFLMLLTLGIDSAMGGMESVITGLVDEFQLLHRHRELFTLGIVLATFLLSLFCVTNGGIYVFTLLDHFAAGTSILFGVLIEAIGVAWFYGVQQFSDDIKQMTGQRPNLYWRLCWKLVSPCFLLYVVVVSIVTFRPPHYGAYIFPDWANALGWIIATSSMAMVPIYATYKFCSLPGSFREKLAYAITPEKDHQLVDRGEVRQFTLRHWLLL

[6] = Displacement of [3H]MK-801 from rat cortex NMDA channel; summary of the method: as §1
[7] = target: Muscarinic acetylcholine receptor; test: Displacement of [3H]QNB from rat cortex muscarinic receptor; summary of the method: as §1
[8] = target: T1, 5-hydroxytryptamine receptor 3A (Rattus norvegicus, UniProt P35563); test: Displacement of [3H]LY278584 from rat cortex 5HT3 receptor; summary of the method: as §1
T1 sequence (P35563 whole entry): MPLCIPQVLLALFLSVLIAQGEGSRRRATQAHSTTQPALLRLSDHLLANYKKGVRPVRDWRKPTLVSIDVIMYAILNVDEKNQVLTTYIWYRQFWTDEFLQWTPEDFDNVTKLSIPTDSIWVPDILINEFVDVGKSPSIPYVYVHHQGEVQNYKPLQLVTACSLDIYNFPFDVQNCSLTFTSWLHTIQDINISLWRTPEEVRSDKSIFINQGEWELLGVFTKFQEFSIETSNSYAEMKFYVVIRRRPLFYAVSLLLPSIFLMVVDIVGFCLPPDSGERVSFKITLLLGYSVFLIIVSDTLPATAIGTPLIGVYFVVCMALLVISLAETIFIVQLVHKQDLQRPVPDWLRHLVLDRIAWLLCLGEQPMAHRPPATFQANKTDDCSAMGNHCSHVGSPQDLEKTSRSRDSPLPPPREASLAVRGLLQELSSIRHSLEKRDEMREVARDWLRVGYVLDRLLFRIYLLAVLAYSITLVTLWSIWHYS

Rattus norvegicus [9] = species on record: Rattus norvegicus; test: Increase in TG-2 expression in albino Wistar rat primary astroglial cells at 25 uM after 24 hrs; format: functional
Summary of the method: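 Primary Wistar rat astrocytes at 14 DIV were exposed to ligand 25 µM for 24 h. Densitometric percentage of TG-2 versus untreated control; HUVEC extract as positive control. Mean ± SD of four experiments.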

[10] = target: T2, Adrenergic receptor alpha-1 (Rattus norvegicus, UniProt P15823+P23944+P43140); test: Displacement of [3H]prazosin from rat cortex adrenergic alpha-1 receptor; summary of the method: as §1
T2 sequence (P15823 whole entry): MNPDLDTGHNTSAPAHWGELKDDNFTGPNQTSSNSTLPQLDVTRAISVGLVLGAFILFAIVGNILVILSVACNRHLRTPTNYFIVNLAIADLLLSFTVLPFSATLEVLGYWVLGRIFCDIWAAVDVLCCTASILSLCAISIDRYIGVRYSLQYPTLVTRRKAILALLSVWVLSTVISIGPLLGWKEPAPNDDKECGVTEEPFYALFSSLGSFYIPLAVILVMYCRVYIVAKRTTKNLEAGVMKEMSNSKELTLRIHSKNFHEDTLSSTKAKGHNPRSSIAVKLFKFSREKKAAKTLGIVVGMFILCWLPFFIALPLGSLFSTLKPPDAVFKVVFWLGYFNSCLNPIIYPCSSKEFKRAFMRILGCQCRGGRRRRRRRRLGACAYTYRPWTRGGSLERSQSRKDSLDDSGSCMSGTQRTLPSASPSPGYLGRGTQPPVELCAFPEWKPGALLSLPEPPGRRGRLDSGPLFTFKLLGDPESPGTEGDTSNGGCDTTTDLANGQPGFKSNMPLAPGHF
T2 sequence (P23944 whole entry): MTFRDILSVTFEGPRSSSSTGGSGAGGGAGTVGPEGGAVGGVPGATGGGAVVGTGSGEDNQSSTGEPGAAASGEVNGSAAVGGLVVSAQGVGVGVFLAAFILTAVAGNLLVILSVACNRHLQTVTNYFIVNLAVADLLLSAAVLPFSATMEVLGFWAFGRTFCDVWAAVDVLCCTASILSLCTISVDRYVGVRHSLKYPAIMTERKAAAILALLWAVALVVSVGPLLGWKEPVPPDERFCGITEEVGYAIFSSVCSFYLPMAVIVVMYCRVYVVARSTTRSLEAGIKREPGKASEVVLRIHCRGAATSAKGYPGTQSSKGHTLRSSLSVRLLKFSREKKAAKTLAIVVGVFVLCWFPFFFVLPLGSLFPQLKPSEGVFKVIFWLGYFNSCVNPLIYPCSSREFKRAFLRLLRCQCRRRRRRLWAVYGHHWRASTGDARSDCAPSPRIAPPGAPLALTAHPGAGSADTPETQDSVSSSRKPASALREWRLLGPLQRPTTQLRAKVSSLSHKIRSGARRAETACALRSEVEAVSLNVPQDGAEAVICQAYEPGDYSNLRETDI
T2 sequence (P43140 whole entry): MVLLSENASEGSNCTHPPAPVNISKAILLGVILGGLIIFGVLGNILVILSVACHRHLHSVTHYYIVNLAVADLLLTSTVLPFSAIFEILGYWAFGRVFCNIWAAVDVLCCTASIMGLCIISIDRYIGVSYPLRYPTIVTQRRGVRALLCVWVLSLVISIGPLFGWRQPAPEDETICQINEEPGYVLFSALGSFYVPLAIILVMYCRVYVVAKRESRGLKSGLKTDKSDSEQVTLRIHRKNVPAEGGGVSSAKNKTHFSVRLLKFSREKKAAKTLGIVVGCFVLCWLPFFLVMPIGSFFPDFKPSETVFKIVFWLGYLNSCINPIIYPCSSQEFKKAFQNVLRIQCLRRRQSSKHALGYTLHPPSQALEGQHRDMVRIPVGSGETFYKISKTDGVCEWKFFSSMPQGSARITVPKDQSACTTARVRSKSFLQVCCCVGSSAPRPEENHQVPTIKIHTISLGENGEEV

## COC(=O)C1(c2ccc(C)cc2)CC1CN1CCC(O)(c2ccccc2)CC1 (stereo unspecified)
Rattus norvegicus [1]
  Activity: Active
D(1A) dopamine receptor
  Ki: > 10 µM
[2]
  Ki: 0.0015 µM
[3]
  Ki: 0.0508 µM
Rattus norvegicus [4]
  Activity: Active
[5]
  Ki: > 10 µM
[6]
  Ki: > 10 µM
[7]
  Ki: > 10 µM
[8]
  Ki: > 10 µM
Rattus norvegicus [9]
  Activity: Active
[10]
  Ki: 0.605 µM
